Assay results published in ChEMBL document CHEMBL1142894, “Preparation of 5-aryl-3-alkylthio-l,2,4-triazoles and corresponding sulfones with antiinflammatory-analgesic activity” (Bioorg Med Chem, 2007).
Activity calls are given as the source filed them. The calls are words filed in the database; no cut-off is given here.

Columns and labels:
Mus musculus [1] = experiment: Antiinflammatory activity against carrageenan-induced paw edema in Swiss albino mouse assessed as swelling thickness at 100 mg/kg, po after 90 mins; type: functional
How it was run: (§1)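 Oral dosing in 0.5% CMC; vehicle to controls. Then carrageenan (0.5 mg/25 ll, freshly suspended in 154 mM saline) injected into the right hind paw subplantar tissue; saline into the left paw. Right-left footpad thickness difference measured by dial gauge calliper every 90 min over 6 h. Inhibition % is relative to vehicle control. n = 6; mean ± SEM.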

Mus musculus [2] = experiment: Antiinflammatory activity against carrageenan-induced paw edema in Swiss albino mouse assessed as swelling thickness at 100 mg/kg, po after 180 mins; type: functional; how it was run: as §1
Mus musculus [3] = experiment: Antiinflammatory activity against carrageenan-induced paw edema in Swiss albino mouse assessed as swelling thickness at 100 mg/kg, po after 270 mins; type: functional; how it was run: as §1
Mus musculus [4] = experiment: Antiinflammatory activity against carrageenan-induced paw edema in Swiss albino mouse assessed as swelling thickness at 100 mg/kg, po after 360 mins; type: functional; how it was run: as §1
Mus musculus [5] = experiment: Inhibition of carrageenan-induced paw edema in Swiss albino mouse at 100 mg/kg, po after 90 mins relative to control; type: functional; conditions: 1.5 h; how it was run: as §1
Mus musculus [6] = experiment: Inhibition of carrageenan-induced paw edema in Swiss albino mouse at 100 mg/kg, po after 180 mins relative to control; type: functional; conditions: 3 h; how it was run: as §1
Mus musculus [7] = experiment: Inhibition of carrageenan-induced paw edema in Swiss albino mouse at 100 mg/kg, po after 270 mins relative to control; type: functional; conditions: 4.5 h; how it was run: as §1
Mus musculus [8] = experiment: Inhibition of carrageenan-induced paw edema in Swiss albino mouse at 100 mg/kg, po after 360 mins relative to control; type: functional; conditions: 6 h; how it was run: as §1
Mus musculus [9] = experiment: Analgesic activity against p-benzoquinone-induced abdominal constriction in Swiss albino mouse assessed as number of writhings at 25 mg/kg, po; type: functional, Abdomen
How it was run: (§2)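 Test samples given orally in 0.5% CMC; vehicle to controls. 60 min later, 2.5% (v/v) p-benzoquinone in distilled water, 0.1 ml/10 g, given i.p. Mice housed singly; writhes counted for 15 min starting 5 min after injection. Activity is % change from vehicle controls. n = 6; mean ± SEM.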

Mus musculus [10] = experiment: Analgesic activity against p-benzoquinone-induced abdominal constriction in Swiss albino mouse assessed as number of writhings at 50 mg/kg, po; type: functional, Abdomen; how it was run: as §2
Mus musculus [11] = experiment: Analgesic activity against p-benzoquinone-induced abdominal constriction in Swiss albino mouse assessed as number of writhings at 100 mg/kg, po; type: functional, Abdomen; how it was run: as §2
Mus musculus [12] = experiment: Analgesic activity against p-benzoquinone-induced abdominal constriction in Swiss albino mouse assessed as number of writhings at 200 mg/kg, po; type: functional, Abdomen; how it was run: as §2
Mus musculus [13] = experiment: Inhibition of p-benzoquinone-induced writhing in Swiss albino mouse at 25 mg/kg, po relative to control; type: functional
How it was run: (§3)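 Mice, n = 6 per group, dosed orally with a suspension in 0.5% sodium CMC. 60 min later, 0.1 ml/10 g of 2.5% […] p-benzoquinone in distilled water given ip. Abdominal writhes counted per animal for 15 min, starting 5 min after injection. Expressed as % change in mean writhing count versus vehicle controls.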

Mus musculus [14] = experiment: Inhibition of p-benzoquinone-induced writhing in Swiss albino mouse at 50 mg/kg, po relative to control; type: functional; how it was run: as §3
Mus musculus [15] = experiment: Inhibition of p-benzoquinone-induced writhing in Swiss albino mouse at 100 mg/kg, po relative to control; type: functional; how it was run: as §3
Mus musculus [16] = experiment: Inhibition of p-benzoquinone-induced writhing in Swiss albino mouse at 200 mg/kg, po relative to control; type: functional; how it was run: as §3
Mus musculus [17] = experiment: Gastric-ulcerogenic effect in Swiss albino mouse assessed as lesions at 25 mg/kg, po; type: functional, organism-based; design: dose 25 mg/kg
How it was run: (§4)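 Mice killed under deep ether anesthesia 3 h after the writhing test; the oral dose in 0.5% CMC was the one used in that test. Stomachs removed, opened along the great curvature and examined under a dissecting microscope for lesions or bleeding. Reported as ratio of ulceration; n = 6.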

Mus musculus [18] = experiment: Gastric-ulcerogenic effect in Swiss albino mouse assessed as lesions at 50 mg/kg, po; type: functional, organism-based; design: dose 50 mg/kg; how it was run: as §4
Mus musculus [19] = experiment: Gastric-ulcerogenic effect in Swiss albino mouse assessed as lesions at 100 mg/kg, po; type: functional, organism-based; design: dose 100 mg/kg; how it was run: as §4
Mus musculus [20] = experiment: Gastric-ulcerogenic effect in Swiss albino mouse assessed as lesions at 200 mg/kg, po; type: functional, organism-based; design: dose 200 mg/kg; how it was run: as §4
Mus musculus [21] = experiment: Antiinflammatory activity against carrageenan-induced paw edema in Swiss albino mouse assessed as swelling thickness at 25 mg/kg, po after 90 mins; type: functional; how it was run: as §1
Mus musculus [22] = experiment: Antiinflammatory activity against carrageenan-induced paw edema in Swiss albino mouse assessed as swelling thickness at 25 mg/kg, po after 180 mins; type: functional; how it was run: as §1
Mus musculus [23] = experiment: Antiinflammatory activity against carrageenan-induced paw edema in Swiss albino mouse assessed as swelling thickness at 25 mg/kg, po after 270 mins; type: functional; how it was run: as §1
Mus musculus [24] = experiment: Antiinflammatory activity against carrageenan-induced paw edema in Swiss albino mouse assessed as swelling thickness at 25 mg/kg, po after 360 mins; type: functional; how it was run: as §1
Mus musculus [25] = experiment: Antiinflammatory activity against carrageenan-induced paw edema in Swiss albino mouse assessed as swelling thickness at 50 mg/kg, po after 180 mins; type: functional; how it was run: as §1
Mus musculus [26] = experiment: Antiinflammatory activity against carrageenan-induced paw edema in Swiss albino mouse assessed as swelling thickness at 50 mg/kg, po after 270 mins; type: functional; how it was run: as §1
Mus musculus [27] = experiment: Antiinflammatory activity against carrageenan-induced paw edema in Swiss albino mouse assessed as swelling thickness at 50 mg/kg, po after 360 mins; type: functional; how it was run: as §1
Mus musculus [28] = experiment: Antiinflammatory activity against carrageenan-induced paw edema in Swiss albino mouse assessed as swelling thickness at 200 mg/kg, po after 90 mins; type: functional; how it was run: as §1
Mus musculus [29] = experiment: Antiinflammatory activity against carrageenan-induced paw edema in Swiss albino mouse assessed as swelling thickness at 200 mg/kg, po after 180 mins; type: functional; how it was run: as §1
Mus musculus [30] = experiment: Antiinflammatory activity against carrageenan-induced paw edema in Swiss albino mouse assessed as swelling thickness at 200 mg/kg, po after 270 mins; type: functional; how it was run: as §1
Mus musculus [31] = experiment: Antiinflammatory activity against carrageenan-induced paw edema in Swiss albino mouse assessed as swelling thickness at 200 mg/kg, po after 360 mins; type: functional; how it was run: as §1
Mus musculus [32] = experiment: Inhibition of carrageenan-induced paw edema in Swiss albino mouse at 25 mg/kg, po after 90 mins relative to control; type: functional; conditions: 1.5 h; how it was run: as §1
Mus musculus [33] = experiment: Inhibition of carrageenan-induced paw edema in Swiss albino mouse at 25 mg/kg, po after 180 mins relative to control; type: functional; conditions: 3 h; how it was run: as §1
Mus musculus [34] = experiment: Inhibition of carrageenan-induced paw edema in Swiss albino mouse at 25 mg/kg, po after 270 mins relative to control; type: functional; conditions: 4.5 h; how it was run: as §1
Mus musculus [35] = experiment: Inhibition of carrageenan-induced paw edema in Swiss albino mouse at 25 mg/kg, po after 360 mins relative to control; type: functional; conditions: 6 h; how it was run: as §1
Mus musculus [36] = experiment: Inhibition of carrageenan-induced paw edema in Swiss albino mouse at 50 mg/kg, po after 90 mins relative to control; type: functional; conditions: 1.5 h
How it was run: (§5)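 Mice, n = 6 per group. Test agent given orally as a suspension in 0.5% sodium CMC in distilled water; controls received vehicle only. Afterwards, 0.5 mg/25 ll carrageenan in saline (154 mM NaCl) injected subplantar into the right hind paw, saline into the left. Right-minus-left footpad thickness measured by dial gauge caliper every 90 min for 6 h. Inhibition is relative to vehicle-control group means.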

Mus musculus [37] = experiment: Inhibition of carrageenan-induced paw edema in Swiss albino mouse at 50 mg/kg, po after 180 mins relative to control; type: functional; conditions: 3 h; how it was run: as §1
Mus musculus [38] = experiment: Inhibition of carrageenan-induced paw edema in Swiss albino mouse at 50 mg/kg, po after 270 mins relative to control; type: functional; conditions: 4.5 h; how it was run: as §5
Mus musculus [39] = experiment: Inhibition of carrageenan-induced paw edema in Swiss albino mouse at 50 mg/kg, po after 360 mins relative to control; type: functional; conditions: 6 h; how it was run: as §5
Mus musculus [40] = experiment: Antiinflammatory activity against carrageenan-induced paw edema in Swiss albino mouse assessed as swelling thickness at 50 mg/kg, po after 90 mins; type: functional; how it was run: as §1

CSc1nnc(-c2ccc(Cl)cc2)[nH]1
Activity (Mus musculus [1]): 34 10^-2mm | Activity (Mus musculus [2]): 38.3 10^-2mm | Activity (Mus musculus [3]): 43 10^-2mm | Activity (Mus musculus [4]): 48 10^-2mm | inhibition in vivo at 100 mg/kg (Mus musculus [5]): 24.1% | inhibition in vivo at 100 mg/kg (Mus musculus [6]): 25.6% | inhibition in vivo at 100 mg/kg (Mus musculus [7]): 26.9% | inhibition in vivo at 100 mg/kg (Mus musculus [8]): 30.2% | Activity (Mus musculus [9]): 44.7 | Activity (Mus musculus [10]): 34.1 | Activity (Mus musculus [11]): 34.1 | Activity (Mus musculus [12]): 43.3 | inhibition in vivo at 25 mg/kg (Mus musculus [13]): 13% | inhibition in vivo at 50 mg/kg (Mus musculus [14]): 33.7% | inhibition in vivo at 100 mg/kg (Mus musculus [15]): 27.9% | inhibition in vivo at 200 mg/kg (Mus musculus [16]): 15.8% | Activity (Mus musculus [17]): Active | Activity (Mus musculus [18]): Active | Activity (Mus musculus [19]): Active | Activity (Mus musculus [20]): Active | Activity (Mus musculus [21]): 43.5 10^-2mm | Activity (Mus musculus [22]): 48.9 10^-2mm | Activity (Mus musculus [23]): 51.5 10^-2mm | Activity (Mus musculus [24]): 58.9 10^-2mm | Activity (Mus musculus [25]): 41.2 10^-2mm | Activity (Mus musculus [26]): 42.2 10^-2mm | Activity (Mus musculus [27]): 47.1 10^-2mm | Activity (Mus musculus [28]): 54.7 10^-2mm | Activity (Mus musculus [29]): 61.2 10^-2mm | Activity (Mus musculus [30]): 65.9 10^-2mm | Activity (Mus musculus [31]): 76.8 10^-2mm | inhibition in vivo at 25 mg/kg (Mus musculus [32]): 18.2% | inhibition in vivo at 25 mg/kg (Mus musculus [33]): 17.7% | inhibition in vivo at 25 mg/kg (Mus musculus [34]): 20.5% | inhibition in vivo at 25 mg/kg (Mus musculus [35]): 18.2% | inhibition in vivo at 50 mg/kg (Mus musculus [36]): 29.7% | inhibition in vivo at 50 mg/kg (Mus musculus [37]): 30.6% | inhibition in vivo at 50 mg/kg (Mus musculus [38]): 34.9% | inhibition in vivo at 50 mg/kg (Mus musculus [39]): 34.6% | Activity (Mus musculus [40]): 37.4 10^-2mm
